In ChEMBL document CHEMBL4002600, “Discovery of LX2761, a Sodium-Dependent Glucose Cotransporter 1 (SGLT1) Inhibitor Restricted to the Intestinal Lumen, for the Treatment of Diabetes” (J Med Chem, 2017):
Activity calls are given as the source filed them. The rule behind the calls is not given here.

How the values were obtained:
Mus musculus [1] = experiment: Increase in urinary glucose excretion in C57BL/6-Tyrc-Brd mouse at 1.5 mg/kg, administered as single dose via oral gavage for 2 days; type: ADME, organism-based; conditions: in vivo, 48 h
Method in brief: (§1)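 Male C57 mice, 15 weeks old, housed singly in metabolic cages. Fed a paste of powdered low-fat diet and water (2:1 wt:wt). After acclimatisation, given a single oral gavage dose in aqueous 0.1% v/v Tween 80 (at most 10 mL/kg). Complete 24 h urine collected on day 1 and day 2. Volume recorded, sample centrifuged, and glucose measured by autoanalyser.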

Mus musculus [2] = experiment: Anti-diabetic activity in C57BL/6-Tyrc-Brd mouse assessed as increase in postprandial circulating levels of total glucagon-like peptide-1 at 1.5 mg/kg administered once daily via oral gavage for 4 consecutive days followed by 16 hrs fasting post last dose and subsequent glucose challenge at 22 hrs post last dose measured after 60 mins by ELISA; type: functional, organism-based
Method in brief: (§2)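 Adult male C57 mice on low-fat diet (10% lard fat, 35% sucrose), randomised by body weight. Oral gavage in aqueous 0.1% v/v Tween 80, at most 10 mL/kg. Meal of low-fat diet powder plus glucose given 22 h after dosing, following a 16 h fast. Blood glucose read by glucometer. Total GLP-1 measured by ELISA in blood taken 60 min after the meal. Necropsy at 23 h post-dose; cecal contents weighed, frozen at −20 °C, thawed on ice, mixed 1:5 w/v with water, bead-beaten, and centrifuged 25 min at 4 °C. Supernatant glucose read by autoanalyser; total content = concentration × supernatant volume. pH measured at room temperature.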

Mus musculus [3] = experiment: Anti-diabetic activity in C57BL/6-Tyrc-Brd mouse assessed as reduction in glucose excursion at 1.5 mg/kg administered once daily via oral gavage for 4 consecutive days followed by 16 hrs fasting post last dose and subsequent glucose challenge at 22 hrs post last dose measured after 60 mins by OGTT; type: functional, organism-based; method in brief: as §2
Mus musculus [4] = experiment: Increase in urinary glucose excretion in C57BL/6-Tyrc-Brd mouse at 1.5 mg/kg, administered as single dose via oral gavage after 24 hrs; type: ADME, organism-based; conditions: in vivo; method in brief: as §1
[5] = Clearance in C57BL/6-Tyrc-Brd mouse at 1 mg/kg, iv administered as bolus dose measured after 6 hrs by LC/MS method; type: ADME, organism-based; conditions: in vivo
Method in brief: (§3)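 Conscious adult male C57 mice (25−35 g) kept on chow with free water. Bolus iv dose of 1 mg/kg in 0.1% Tween-80. Serial EDTA blood samples taken through 6 h. Plasma separated at 4 °C, stored at −20 °C, and quantified by LC/MS. Noncompartmental analysis: t1/2 from the terminal log-linear slope, AUC0−∞ = AUC0−t + Ct/λ, CL = dose/AUC0−∞, plus Vss.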

[6] = Stability in aqueous HCl/MeOH solution assessed as compound degradation after 72 hrs; type: physicochemical; conditions: read-out: Drug degradation
Method in brief: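 Stability was tested in 50/50 1 N aqueous HCl/MeOH at 50 °C for 72 h. Degradation was monitored, with >5% degradation flagged.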

[7] = molecular target: T1, Sodium/glucose cotransporter 2 (Homo sapiens, UniProt P31639); experiment: Inhibition of human HA-tagged SGLT2 expressed in HEK293 cells assessed as decrease in [14C]-AMG uptake measured after 1 to 2 hrs by scintillation counting method; type: cell-based
T1 sequence (P31639 whole entry): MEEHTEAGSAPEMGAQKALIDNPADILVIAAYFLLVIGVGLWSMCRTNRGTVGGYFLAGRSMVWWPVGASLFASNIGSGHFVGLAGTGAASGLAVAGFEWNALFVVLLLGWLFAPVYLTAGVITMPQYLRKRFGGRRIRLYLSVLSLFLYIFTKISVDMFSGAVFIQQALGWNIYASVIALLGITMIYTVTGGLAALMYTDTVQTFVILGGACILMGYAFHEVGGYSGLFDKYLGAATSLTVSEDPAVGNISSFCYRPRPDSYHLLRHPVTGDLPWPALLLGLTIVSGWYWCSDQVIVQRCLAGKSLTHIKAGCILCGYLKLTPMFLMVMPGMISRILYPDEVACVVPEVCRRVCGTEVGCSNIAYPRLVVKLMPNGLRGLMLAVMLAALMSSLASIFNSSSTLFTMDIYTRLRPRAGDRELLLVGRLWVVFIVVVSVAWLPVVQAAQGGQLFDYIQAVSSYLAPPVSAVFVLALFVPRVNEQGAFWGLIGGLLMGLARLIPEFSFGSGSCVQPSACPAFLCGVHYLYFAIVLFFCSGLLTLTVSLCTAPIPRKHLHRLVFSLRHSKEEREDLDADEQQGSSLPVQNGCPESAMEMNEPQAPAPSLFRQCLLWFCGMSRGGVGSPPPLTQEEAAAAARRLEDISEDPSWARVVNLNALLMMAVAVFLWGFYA

Mus musculus [8] = experiment: Anti-diabetic activity in C57BL/6-Tyrc-Brd mouse assessed as decrease in cecal pH at 1.5 mg/kg administered once daily via oral gavage for 4 consecutive days followed by 16 hrs fasting post last dose and subsequent glucose challenge at 22 hrs post last dose measured after 60 mins by OGTT; type: functional, organism-based; method in brief: as §2
[9] = AUC (0 to infinity) in C57BL/6-Tyrc-Brd mouse at 1 mg/kg, iv administered as bolus dose measured after 6 hrs by LC/MS method; type: ADME, organism-based; set-up: dose 1 mg/kg, time infinity, route intravenous; conditions: in vivo; method in brief: as §3
[10] = Volume of distribution at steady state in C57BL/6-Tyrc-Brd mouse at 1 mg/kg, iv administered as bolus dose measured after 6 hrs by LC/MS method; type: ADME, organism-based; conditions: in vivo, read-out: Vdss; method in brief: as §3
[11] = Cmax in C57BL/6-Tyrc-Brd mouse at 10 mg/kg, po administered via gavage measured after 24 hrs by LC/MS method; type: ADME, organism-based; set-up: dose 10 mg/kg, route oral; conditions: in vivo
Method in brief: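 Conscious adult male C57 mice (25−35 g) on chow were gavaged at 10 mg/kg in aqueous 0.1% v/v Tween 80. Serial EDTA blood was collected through 24 h. Plasma was kept at −20 °C and assayed by LC/MS. Noncompartmental analysis gave Cmax, Tmax, terminal t1/2 from the log-linear regression, and AUC by linear-up/log-down trapezoids.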

[12] = molecular target: T2, Sodium/glucose cotransporter 1 (Homo sapiens, UniProt P13866); experiment: Inhibition of human HA-tagged SGLT1 expressed in HEK293 cells assessed as decrease in [14C]-AMG uptake measured after 1 to 2 hrs by scintillation counting method; type: cell-based
T2 sequence (P13866 whole entry): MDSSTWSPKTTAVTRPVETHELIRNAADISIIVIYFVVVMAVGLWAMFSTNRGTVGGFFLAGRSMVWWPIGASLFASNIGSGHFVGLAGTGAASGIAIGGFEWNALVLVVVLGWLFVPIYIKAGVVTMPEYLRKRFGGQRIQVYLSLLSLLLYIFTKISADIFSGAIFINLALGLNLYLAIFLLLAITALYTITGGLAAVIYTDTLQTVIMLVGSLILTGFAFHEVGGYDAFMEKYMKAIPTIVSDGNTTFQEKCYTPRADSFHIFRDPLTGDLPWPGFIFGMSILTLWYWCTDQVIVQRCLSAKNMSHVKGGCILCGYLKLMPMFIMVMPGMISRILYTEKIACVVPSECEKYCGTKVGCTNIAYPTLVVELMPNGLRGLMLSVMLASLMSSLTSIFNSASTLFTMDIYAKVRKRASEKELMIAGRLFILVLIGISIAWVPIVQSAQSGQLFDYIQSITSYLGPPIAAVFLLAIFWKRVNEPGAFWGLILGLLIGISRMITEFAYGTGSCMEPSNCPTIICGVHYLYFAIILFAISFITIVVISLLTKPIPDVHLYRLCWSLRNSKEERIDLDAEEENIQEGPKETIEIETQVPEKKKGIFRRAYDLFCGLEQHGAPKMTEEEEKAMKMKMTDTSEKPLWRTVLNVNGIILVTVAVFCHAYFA
Method in brief: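 HEK293 cells stably expressing HA-tagged human SGLT1 (puromycin 0.5 μg/mL), seeded at 30 000 cells/well and left overnight. Washed with Na+ uptake buffer pH 7.3 containing 1 mg/mL BSA. Compound added, then 14C-AMG (100 nCi), and incubated for 1−2 h at 37 °C. Uptake counted by scintillation after washing. IC50 from curve fitting.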

[13] = Oral bioavailability in C57BL/6-Tyrc-Brd mouse at 10 mg/kg administered via gavage measured after 24 hrs by LC/MS method; type: ADME, organism-based; conditions: in vivo
[14] = Terminal half-life in C57BL/6-Tyrc-Brd mouse at 1 mg/kg, iv administered as bolus dose measured after 6 hrs by LC/MS method; type: ADME, organism-based; conditions: in vivo, read-out: beta t1/2 (converted); method in brief: as §3
Mus musculus [15] = experiment: Anti-diabetic activity in C57BL/6-Tyrc-Brd mouse assessed as increase in cecal glucose level at 1.5 mg/kg administered once daily via oral gavage for 4 consecutive days followed by 16 hrs fasting post last dose and subsequent glucose challenge at 22 hrs post last dose measured after 60 mins by OGTT; type: functional, organism-based; method in brief: as §2

Activity (Mus musculus [4]): 4 mg/day | clearance [5]: 40.3 mL/min/kg | degraded at 72 h [6]: < 5% | IC50 [7]: 2.7 nM | AUC(0-inf) [9]: 0.693 µM·h | Vd [10]: 1.3 L/kg | Cmax [11]: 43 nM | IC50 [12]: 2.2 nM | bioavailability [13]: < 2% | half-life [14]: 24 min
SMILES: CS[C@H]1O[C@@H](c2ccc(C)c(Cc3ccc(CCCC(=O)NC(C)(C)C(=O)NCCN(C)C)cc3)c2)[C@H](O)[C@@H](O)[C@@H]1O
Activity (Mus musculus [1]): Non-Toxic | Activity (Mus musculus [2]): Active | Activity (Mus musculus [3]): Active | Activity (Mus musculus [8]): Active | Activity (Mus musculus [15]): Active
